Source: PubChem BioAssay
CRFR2-BP antag: antagonists of CRF-binding protein/CRF-R2 receptor complex | HEK293 CRF-R2/CRF-BP, CRF-induced calcium fluorescence | inhibition, % at 11.8 µM | hit rate 0.59% among 350,000 | AID 588475;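 active = inhibition of the ligand-induced calcium signal above about 50% at the single tested concentration, limit read from the data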
CHOP UPR activ: activators of apoptotic arm of unfolded protein response (CHOP). hit rate 0.34% among 330,000. CHO-CHOP luciferase reporter, UPR activation, luminescence; percent of tunicamycin response over DMSO baseline. activation, % at 10 µM;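 active = at 10 µM dose, activation of 40% or more, normalized to positive control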;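 note: 100% = tunicamycin at 10 µg/mL and 0% = DMSO alone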
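System: CHO-CHOP luciferase reporter cell line; amount: 500 cells/well; buffer or medium: F12 medium containing 10% fetal bovine serum; incubation: 6 h compound exposure at 37 °C after overnight seeding; measured by: luciferase luminescence after 10 min with Steady-Glo reagent; evaluation: % reporter activation, DMSO baseline versus tunicamycin full activation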
Jurkat NFkB inh: inhibitors of the PMA/ionomycin-induced NF-kB reporter in Jurkat cells | inhibition, % at 4 µM | PMA/ionomycin-induced NF-kB luciferase reporter, luminescence | hit rate 0.53% among 330,000 | AID 435003; in the data active = inhibition above about 50%
697 NFkB inh: inhibitors of the PMA/ionomycin-induced NF-kB reporter in 697 B cells; 697 B-cell NF-kB luciferase reporter, 16 h; inhibition, % at 4 µM; hit rate 0.33% among 330,000; in the data active = inhibition above about 35%
XBP1 UPR activ: activators of adaptive arm of unfolded protein response (XBP1). CHO-XBP1 luciferase reporter, IRE1-XBP1 UPR activation, luminescence; percent of tunicamycin response, DMSO as zero. activation, % at 20 µM. hit rate 0.33% among 330,000;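 active = versus positive control, 20 µM dose yields 30% or more activation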;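 note: 100% = tunicamycin at 10 µg/mL and 0% = DMSO only wells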
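Material: CHO-XBP1 cells stably carrying IRE1-XBP1-driven luciferase reporter / Amount: 1000 cells per well / Compound: 20 µM, 1% DMSO / Times: 6 h treatment, 37 °C / Detection: luciferase luminescence / Measure: % activation of reporter signal versus tunicamycin and DMSO controls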
XBP1 UPR conf: adaptive UPR (XBP1) activation, confirmed; shares compounds with XBP1 UPR activ; CHO-XBP1 IRE1-XBP1 luciferase reporter, luminescence; activation, % at 20 µM; hit rate 63% among 1,000; AID 485299;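 active = reporter signal at least 30% of the positive control's activation in two or more of four replicate wells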;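 note: plate controls were DMSO negative control for no effect and tunicamycin 10 µg/mL positive control for full effect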
Starred values were filed as active, the others as inactive; . = not tested or not shown. Most compounds without a hit are left out; they make up all but 1.8% or so of the library.

SMILES | CRFR2-BP antag | CHOP UPR activ | Jurkat NFkB inh | 697 NFkB inh | XBP1 UPR activ | XBP1 UPR conf
COc1ccc(OCc2n(CC(=O)OC3CC(C)CCC3C(C)C)c3ccccc3[n+]2C)cc1 (centres undefined) | -17 | 2 | 13 | -44 | 36* | 32*
Cc1ccc2c(=O)[nH]c(Nc3nc(C)cc(-c4ccccc4)n3)nc2c1 | 4 | 8 | 2 | 18 | 33* | 43*
N/C(=N\c1nc(CSc2ccccn2)cc(=O)[nH]1)Nc1ccc(Cl)cc1Cl | 4 | -3 | 8 | 7 | 32* | 32*
CCCCCCCCNCCS(=O)(=O)NN1CCOCC1 | -1 | 1 | . | -4 | 4 | .
Nc1cc(C(=O)OCC(=O)Nc2cccc(S(=O)(=O)N3CCOCC3)c2)ccc1Cl | -8 | -1 | -2 | 14 | -5 | .
COc1ccc(C(=O)NCc2ccccc2CN2CCCC2)cc1S(=O)(=O)Nc1ccc(C)cc1 | -16 | 1 | -12 | -9 | 2 | .
Cc1ccc(-c2cc3c(nn2)-c2ccccc2C3=O)cc1 | -4 | -9 | 33 | -29 | -6 | .
Cc1cc(C)cc(Nc2nc3ccccc3c(=O)[nH]2)c1 | -104 | -1 | 6 | 11 | 4 | .
Cc1ccc(NC(=O)[C@H](C)NC(=O)C2CCN(C(=O)[C@@H](NC(=O)OC(C)(C)C)C(C)C)CC2)cc1 | -8 | 1 | -20 | 3 | 3 | .
Cc1cc(NC(=O)CSc2nc3cc(Cl)ccc3o2)no1 | -9 | 2 | -6 | -2 | 0 | .
N#Cc1c(-c2ccc3c(c2)OCO3)ccn2nc(-c3cccc(C(F)(F)F)c3)nc12 | -4 | 14 | -33 | -11 | 53* | 50*
Cc1ccc(Cn2c(SCC(=O)Nc3cc(C)on3)nc3ccccc3c2=O)cc1 | -12 | 2 | -11 | -9 | 52* | 48*
COc1ccc(C(=O)NC(=S)Nc2cc3oc4ccccc4c3cc2OC)cc1 | -26 | 27 | -10 | 4 | 34* | 11
Cc1ccc(Nc2nc3ccc(Cl)cc3n3cnnc23)cc1F | -37 | 2 | 16 | 16 | 32* | 48*
Cc1ccc(Nc2nc(Cl)nc3ncn(C)c23)c(C)c1 | 25 | . | . | . | . | .
Cn1ncc(Cl)c1C(=O)Nc1cccc(Cl)c1 | -17 | -1 | -12 | 1 | 0 | .
O=C(COC(=O)c1cc([N+](=O)[O-])ccc1N1CCOCC1)c1ccc(Br)cc1 | 9 | 1 | 13 | -16 | 3 | .
Nc1c(C(=O)Nc2ccc(S(=O)(=O)N3CCCC3)cc2)sc2nc3cc4c(cc3cc12)CCC4 | -61 | . | . | . | . | .
COc1ccc2c(c1)NC(c1cc(Cl)cc(Cl)c1O)c1cccn1-2 (centres undefined) | 14 | 6 | -1 | 5 | 49* | 57*
COc1ccccc1NC(CC(=O)c1ccccc1)C(=O)OCC(=O)c1ccc(C)c(C)c1 (centres undefined) | 14 | 2 | -109 | -197 | 36* | -2
Cc1cccc(OCC(=O)Nc2ccc(C(=O)Nc3ccccc3C(=O)O)cc2)c1C | 19 | 0 | 1 | -9 | -8 | .
CCC(C)Nc1nc(N)c([N+](=O)[O-])c(NC2CCCCC2)n1 (centres undefined) | -58 | 0 | -10 | -51 | 35* | 31*
COC(c1ccccc1)(c1ccccc1)C(Oc1nccc(C)n1)C(=O)O (centres undefined) | -1 | -1 | -5 | -2 | 137* | 1
CC(C)(C)c1csc(NC(=O)c2ccc(Cl)s2)n1 | 3 | 7 | -50 | -128 | 30* | 33*
COc1ccc(C(=O)NC(=S)NNC(=O)[C@H]2C[C@@H]2c2ccccc2)cc1OC | -4 | 1 | 0 | 18 | 65* | 14
SMILES | CRFR2-BP antag | CHOP UPR activ | Jurkat NFkB inh | 697 NFkB inh | XBP1 UPR activ | XBP1 UPR conf
CC(C)CC1(C2CCCC2)NC(=O)NC1=O (centres undefined) | 3 | . | . | . | . | .
CCCNC(=O)/C(C#N)=C1\N=C(NC(=O)c2cccs2)c2ccccc21 | -13 | 1 | -9 | -37 | 45* | 66*
Cc1nnc(Nc2ccc(S(N)(=O)=O)cc2)c2ccccc12 | 3 | 2 | -2 | 12 | -1 | .
COc1ccc(OCCNC(=O)c2ccc(C)cc2)cc1 | 8 | 0 | -30 | -6 | -1 | .
CC1CCN(Cc2c(C(=O)N/N=C/c3ccc(C(C)C)cc3)nnn2-c2nonc2N)CC1 | -4 | 3 | 14 | -2 | 36* | 74*
COc1ccc(Br)cc1-c1nc2c(c(=O)[nH]c(=O)n2Cc2ccccc2)n1C | -8 | 1 | 10 | 0 | 50* | 65*
COc1ccc(Cl)cc1N=Cc1c(O)c2ccccc2oc1=O | -10 | 32 | 5 | 11 | 42* | 11
CC1CCN(C(=O)CN(Cc2ccc(F)cc2)S(C)(=O)=O)CC1 | 0 | 3 | 21 | 9 | -2 | .
Cc1ccccc1NC(=O)CCc1c(C)nn(-c2ccc(N3CCCCC3)nn2)c1C | -3 | 5 | -12 | -30 | -2 | .
CCOC(=O)c1c(Nc2ccc(Cl)cc2)sc(/C=C2\C=Nc3ccccc32)c1O | -106 | 4 | -7 | -24 | 38* | 15
CC(C)C(=O)N(c1cc2sc(=O)oc2c2ccccc12)S(=O)(=O)c1cccs1 | -50 | 24 | 11 | 0 | 48* | 49*
COc1ccc(C(=O)NCC(=O)OCC(=O)NC2CCCCCC2)cc1 | 37 | 1 | 11 | -5 | -4 | .
CC1(C)C[C@H](O)[C@]2(CO)[C@H](O)C[C@]3(C)C(=CCC4[C@@]5(C)CC[C@H](O)C(C)(C)C5CC[C@]43C)[C@@H]2C1 (some centres undefined) | -25 | 39 | 13 | 1 | 146* | 73*
CCOC(=O)Nc1ccc2c(c1)OCO2 | 8 | 3 | -30 | -54 | 3 | .
CS(=O)(=O)n1nc(-c2ccc(Cl)cc2)nc1N | 6 | 2 | 2 | -3 | 4 | .
COc1ccc(-n2nnnc2SCC(=O)NCCc2ccccc2)cc1OC | -5 | -1 | -2 | 1 | 0 | .
CCOC(=O)Cc1cc(=O)[nH]n(-c2ccccc2)c1=O | -4 | . | . | . | . | .
CSC(=S)N/N=C(\C)c1ccc(Br)cc1 | -8 | 1 | 4 | -16 | 4 | .
